# Test system: KB
# Assay: Cytotoxicity against human KB cells after 72 hrs
# Type: functional
# Settings: read-out: ED50 (the source's name)
# Procedure, shortened: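 KB cells kept in MEM with 5% fetal calf serum; assay run largely per NCI guidelines in 24-well plates in a CO₂ incubator. Cells assayed after 72 h by a literature procedure. ED₅₀ estimated from semi-log plots of sample concentration (μg/ml) against percent viable cells; three determinations.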
row,SMILES,EC50 [µg/mL]
1,COC(=O)c1cc(O)c(OC)c(O)c1,8.62
2,COc1cc(O)c(-c2oc3cc(OC)c(OC)c(O)c3c(=O)c2OC)cc1OC [BRICKELLIN],> 25
3,COc1cc(-c2oc3cc(OC)c(OC)c(O)c3c(=O)c2OC)ccc1O [CHRYSOSPLENOL B],7.42
4,COc1cc(-c2oc3cc(OC)c(O)c(O)c3c(=O)c2OC)ccc1O [CHRYSOSPLENOL C],11.2
5,COc1cc2oc(-c3ccc(O)c(O)c3)c(OC)c(=O)c2c(O)c1OC [CHRYSOSPLENOL D],13.9
6,COc1cc(O)c2c(=O)c(OC)c(-c3cc(OC)c(OC)cc3O)oc2c1 [CHRYSOSPLENOL E],> 25
7,COc1cc(O)c2c(=O)c(OC)c(-c3cc(OC)c(O)cc3O)oc2c1 [CHRYSOSPLENOL F],> 25
8,COc1cc(O)c2c(=O)c(OC)c(-c3cc(O)c(OC)cc3OC)oc2c1 [CHRYSOSPLENOL G],8.61
9,COc1cc(O)c2c(=O)c(OC)c(-c3cc(O)c(OC)cc3O)oc2c1 [OXYAYANIN A],1.99
10,COc1cc(O)c2c(=O)c(OC)c(-c3ccc(OC)c(OC)c3)oc2c1 [RETUSIN],> 25

# Reference: ChEMBL document CHEMBL1158964, “Isolation and cytotoxicity of two new flavonoids from Chrysosplenium grayanum and related flavonols” (1991)
